Source: PubChem (several laboratories)
Shown are actives, neighbours in structure and some others; about 2.9% of the full set was active somewhere.
NALP3 yeast inh: inhibitors of NALP3 inflammasome in yeast; Yeast reconstituted NLRP3/ASC/caspase-1, beta-gal luminescence, 24 h; inhibition, % at 10 µM; actives 0.39% (n = 330,000);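 active = inhibition of 50% or more; inactive = inhibition below 50%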
NALP1 inh: NALP1 inhibition; S. cerevisiae NALP1/ASC/caspase-1 growth, X-gal OD620, 72 h; actives 0.61% (n = 280,000); inhibition, % at 10 µM; in the data active = inhibition mostly above about 24%, no sharp cut-off; inactive = mostly below about 32%
Mot1-301 SUMO: blocks SUMOylation pathway, rescuing yeast Mot1-301 growth | S. cerevisiae Mot1-301 growth rescue, ATP luminescence, 38.5C; percent above DMSO median, 100 means doubled | growth rescue, % at 18.8 µM | actives 1% (n = 320,000);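 active = every valid replicate shows activation above 250% relative to neutral control wells; inactive = the rest, any valid replicate at or below 250%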
PolyA inhibitor: inhibitors of polyadenylation in S. cerevisiae; S. cerevisiae SKY197-pL101 polyadenylation reporter, beta-gal luminescence; efflux-impaired pdr1/pdr3 knockout yeast; score 100 = 6 SD above DMSO; AID 1875; activity score, % at 12 µM; actives 0.02% (n = 300,000);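 active = lowest replicate activity score at least 50, where 100 means six control SD above control mean; inconclusive = lowest score under 50 but half or more replicates reach 50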;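 note: yeast exposed to compound for 9 h at 30 °C; higher score means more reporter readthrough which indicates perturbed polyadenylation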
VIM-2 inhibitor: inhibitors of Pseudomonas aeruginosa VIM-2 metallo-beta-lactamase | purified VIM-2, nitrocefin hydrolysis, epi-absorbance fluorescence | inhibition, % at 5.6 µM | actives 0.89% (n = 290,000);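 active = inhibition above the mean of all tested compounds plus 3 SD, cutoff set per screening run, cut at about 7.5% in these data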;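 note: red hydrolysis product quenches plate fluorescence so inhibitors raise well fluorescence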
IMP-1 inhibitor: inhibitors of Pseudomonas aeruginosa IMP-1 metallo-beta-lactamase. purified IMP-1, nitrocefin hydrolysis, epi-absorbance fluorescence. inhibition, % at 5.6 µM. actives 0.45% (n = 290,000). AID 1556;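 active = inhibition above the mean plus 3 SD of all compounds in the same screening run, cut at about 4.5% in these data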
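System: Purified recombinant IMP-1 metallo-beta-lactamase enzyme | Measured by: Fluorescence quenching readout, ex 480/em 530 nm | Replication: Singlicate | Incubation: 15 min preincubation plus 25 min reaction at 25 °C | Evaluation: Percent inhibition from optical density relative to buffer-blank wells | Benchmarks: DMSO with and without IMP-1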
Each line names hits and unclear results; the compound was inactive in the other large screens.

c1ccc(NCc2cccnc2)cc1	Mot1-301 SUMO 292.5 (no result: PolyA inhibitor)
CS(=O)(=O)c1ccc2nc(NC(=O)CN3CCC(Cc4ccccc4)CC3)sc2c1	Mot1-301 SUMO 294
CCOc1cc(N2CCOCC2)c(OCC)cc1NC(=O)c1ccc(C)cc1	none
CCC1CN(C(=O)N2CCC(C(=O)NCc3cccc(OC)c3OC)CC2)c2cc(C)ccc2O1 (stereo not drawn)	none
CC(Oc1ccccc1F)c1nnc(SCC(=O)N(c2ccccc2)C2CCS(=O)(=O)C2)o1 (stereo not drawn)	none (no result: NALP1 inh, PolyA inhibitor, VIM-2 inhibitor, IMP-1 inhibitor)
COC(=O)c1ccc(C(=O)OC)c(NC(=O)COC(=O)C2CC2C)c1 (stereo not drawn)	none
Cc1ccc(C(=O)Nc2ccc(N3CCN(C)CC3)cc2)cc1	VIM-2 inhibitor 9.7
O=C(Cc1ccc(-c2ccccc2)cc1)Nc1ccccn1	IMP-1 inhibitor 33.7
C=C[C@@H](C)N(Cc1ccc(OC)cc1)S(=O)(=O)N(Cc1ccccc1)[C@H](C=C)C(C)C	none (no result: NALP1 inh, PolyA inhibitor, VIM-2 inhibitor, IMP-1 inhibitor)
Cc1noc(C)c1-c1csc(N2CCC(C(N)=O)CC2)n1	none (no result: NALP1 inh, PolyA inhibitor, VIM-2 inhibitor, IMP-1 inhibitor)
CCOC(=O)c1[nH]c2ccc(F)cc2c1NC(=O)c1ccccc1C(=O)O	VIM-2 inhibitor 9.8
Cc1ccc(C)c(S(=O)(=O)Nc2ccc3oc(C)c(C(=O)O)c3c2)c1	IMP-1 inhibitor 6.0
NC(=O)c1cccc([N+](=O)[O-])c1	none (no result: NALP1 inh, PolyA inhibitor, VIM-2 inhibitor, IMP-1 inhibitor)
O=C1/C(=C/c2cccnc2)CC/C1=C\c1cccnc1	none
CC1(c2ccccc2)NC(=O)N(CC(=O)NNC(=O)c2cccc(Cl)c2)C1=O (stereo not drawn)	none (no result: NALP1 inh, PolyA inhibitor, VIM-2 inhibitor, IMP-1 inhibitor)
CCn1c(CN2CCOCC2)nnc1SCC(=O)Nc1ccccc1Cl	none
N/C(CS(=O)(=O)c1ccccn1)=N\OC(=O)c1ccccc1Cl	none
Cc1ccc(-c2nnc3c4ccccc4c(C)nn23)cc1S(=O)(=O)N1CCN(C)CC1	VIM-2 inhibitor 12.2 (no result: NALP1 inh, PolyA inhibitor)
Cc1c(OC(C)C(=O)NCCN2CCOCC2)ccc2c3c(c(=O)oc12)CCCC3 (stereo not drawn)	VIM-2 inhibitor 9.6
COC(=O)c1ccc(/C=C/C(=O)OCC(=O)Nc2cc(C)on2)cc1	none (no result: NALP1 inh, PolyA inhibitor, VIM-2 inhibitor, IMP-1 inhibitor)
COc1cc(/C=C2\SC(=S)N(NC(=O)c3cccnc3)C2=O)ccc1O	PolyA inhibitor 86 (no result: NALP1 inh)
Cc1ccn2c(CN(C)CCn3nc(C)cc3C)c(C(=O)N3CCCCCC3)nc2c1	none
C/C(=N\O)c1noc(C)c1C(=O)Nc1nccs1	VIM-2 inhibitor 12
COc1ccc(OC)c(Nc2nc(-c3sc(NC(=O)C(C)(C)C)nc3C)cs2)c1	none
CC(C)(C)C(=O)NC(=S)Nc1ccc(Cc2ccncc2)cc1	IMP-1 inhibitor 7.7
CC(C)(C)OC(=O)N1CCC(c2c(C(=O)O)cnn2-c2ccc(Cl)cc2)CC1	none
CN(C)/C=C1\SC(=S)N(N2C(=O)C3C4C=CC(C4)C3C2=O)C1=O (stereo not drawn)	VIM-2 inhibitor 11.6
Cc1nc(NC2=NCN(CCCN3CCOCC3)CN2)nc2c(C)cccc12	VIM-2 inhibitor 8.7 (no result: Mot1-301 SUMO, PolyA inhibitor)
c1ccc(-[n+]2nc(Nc3cccc4ccccc34)sc2-c2c3ccccc3cc3ccccc23)cc1	none (no result: NALP1 inh, PolyA inhibitor, VIM-2 inhibitor, IMP-1 inhibitor)
CCCOc1ccc(C(=O)N/N=C/c2ccc(-c3ccc(S(=O)(=O)Nc4ncccn4)cc3)o2)cc1	NALP1 inh 43
O=C(O)Cc1sc(NC2CCCCC2)nc1-c1ccc(Cl)cc1	IMP-1 inhibitor 5.3
CCOc1ccc(C(=O)Nc2ccc(N3CCN(C)CC3)cc2)cc1	VIM-2 inhibitor 10.7
Cc1ccccc1OCc1nc2ccccc2c(=O)n1/N=C/c1cn[nH]c1-c1ccccc1	none
O=[N+]([O-])c1ccc(/C=N/n2cnc3ccccc32)s1	NALP1 inh 54, Mot1-301 SUMO 378
Cc1n[nH]c(=S)n1Cc1ccccc1	VIM-2 inhibitor 11 (no result: NALP1 inh)
CC1(C)CC(=O)c2cn3c(nc2C1)nc1ccccc13	none
O=C(Nc1ccc(Cl)cc1C(=O)Nc1ccncc1)c1ccco1	VIM-2 inhibitor 8.2
COc1ccc2[nH]c(=O)c(CN(C(=O)c3ccco3)C3CCCCC3)cc2c1	NALP1 inh 26
C=CCC1c2cccc(C(=O)O)c2C(=O)N1c1cccc(C)c1 (stereo not drawn)	VIM-2 inhibitor 11
CC1CC(C)(C)NC(=S)N1CCCC(=O)Nc1ccc(Br)cc1 (stereo not drawn)	none
CCc1nc2ccccc2n1CC(=O)NC1CCS(=O)(=O)C1 (stereo not drawn)	none (no result: NALP1 inh, PolyA inhibitor, VIM-2 inhibitor, IMP-1 inhibitor)
COC(=O)c1c(-c2cccs2)csc1NC(=O)c1cccnc1	VIM-2 inhibitor 11 (no result: Mot1-301 SUMO)
CN1C[C@@H]2C(c3ccc(C(F)(F)F)cc3)C3(c4cccnc4)CC2(C3)[C@H]1c1ccccc1 (stereo partly drawn)	none (no result: NALP1 inh, VIM-2 inhibitor, IMP-1 inhibitor)
Cc1cc2ncn(/N=C/c3ccc([N+](=O)[O-])s3)c2cc1C	NALP1 inh 59 (no result: NALP3 yeast inh)
Cc1cc(/C=C2/C(=O)N(C)C(=S)N2C)c(C)n1C1CC1	none
CCOC(=O)c1cn(CC(=O)Nc2cccc(F)c2)nn1	NALP1 inh 21
Cc1cc(NC(=O)CN2C(=O)NC(C)(c3ccc(Cl)cc3Cl)C2=O)no1 (stereo not drawn)	none (no result: NALP1 inh, PolyA inhibitor, VIM-2 inhibitor, IMP-1 inhibitor)
S=C(NCCN1CCOCC1)Nc1ccc(Br)cc1	none
CCCc1nnc(SCC(=O)N2CCCCC2C)n1CCOC (stereo not drawn)	NALP1 inh 24
C1CCC(OCCN2CCN(CCOC3CCCCC3)CC2)CC1	NALP1 inh 39
Cn1cccc1C(=O)NC(=O)COC(=O)CNC(=O)c1ccc(Cl)cc1Cl	none
CC(NC(=O)CCCCCCN1C(=O)c2ccccc2C1=O)c1ccc2c(c1)CCCC2 (stereo not drawn)	PolyA inhibitor 82.4
CCCS(=O)(=O)C/C(N)=N/OC(=O)c1ccccc1Cl	IMP-1 inhibitor 8.3 (no result: NALP1 inh)
O=C(COc1coc(CN2CCN(c3ccc(F)cc3)CC2)cc1=O)NC1CCCC1	Mot1-301 SUMO 297 (no result: NALP1 inh, VIM-2 inhibitor, IMP-1 inhibitor)
COc1ccc(N2CCN(C(=O)c3ccccc3NS(=O)(=O)c3ccc(C)cc3)CC2)cc1	none
CSc1nnc2c3cc(F)ccc3n(Cc3ccccc3)c2n1	none (no result: VIM-2 inhibitor, IMP-1 inhibitor)
CCOC(=O)C1CCCN(C(=O)CCn2nnnc2CN2CCOCC2)C1 (stereo not drawn)	NALP1 inh 35
Cc1ccc(C)c(OCCCN2CCCC2)c1	none
COCC1CCN(C(=O)c2cc(COc3ccc(C)c(C)c3)on2)C1 (stereo not drawn)	none
Cc1cccc(C(=O)Nc2c(C(=O)N(C)C)cnn2-c2ccccc2)c1	none
Cc1cccc(NS(=O)(=O)c2ccc(C)c(C(=O)NCC(c3ccco3)N3CCCCC3)c2)c1 (stereo not drawn)	none (no result: NALP1 inh, Mot1-301 SUMO, PolyA inhibitor, VIM-2 inhibitor, IMP-1 inhibitor)
